Laboratory results from ChEMBL document CHEMBL1154734, “Small-sized human immunodeficiency virus type-1 protease inhibitors containing allophenylnorstatine to explore the S2' pocket” (J Med Chem, 2009).
In brackets after ≈: the same amount, converted by molar mass.

What was measured:
[1] = molecular target: Protease (Human immunodeficiency virus 1) (UniProt Q9YQ12); assay: Inhibition of HIV1 recombinant protease at 50 nM after 15 mins by fluorescence assay
Outline: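 Recombinant HIV-1 protease was assayed in MES–NaOH pH 5.5 with DTT, EDTA and NaCl, with inhibitor at 50 nM final (500 nM DMSO stock). The substrate was H-Lys-Ala-Arg-Val-Tyr-Phe(p-NO2)-Glu-Ala-Nle-NH2, and the reaction ran 15 min at 37 °C. It was stopped with 1 N HCl. The N-terminal fragment was quantified by RP-HPLC with fluorescence at ex 275/em 305 nm.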

[2] = tested on: Human immunodeficiency virus 1; assay: Antiviral activity against HIV1 3B infected in human MT4 cells assessed as inhibition of virus-induced cytopathic effect after 5 days by MTT assay; type: functional, organism-based; conditions: Human immunodeficiency virus 1, 3B, MT4, 120 h
Outline: (§1)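 HIV-1 (IIIB or pNL4-3) inoculated into MT-4 cells. Cultures were treated with an equal volume of a 1% DMSO solution of compound at several concentrations plus 10% fetal bovine serum, then incubated 5 days at 37 °C in CO2, in triplicate. After MTT, optical density gave the percent cytopathic effect reduction. EC50 was fitted to a median-effect equation.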

[3] = molecular target: Protease (Human immunodeficiency virus 1) (UniProt Q9YQ12); assay: Inhibition of HIV1 recombinant protease at 1 nM after 3 hrs by fluorescence assay
[4] = tested on: Human immunodeficiency virus 1; assay: Antiviral activity against indinavir-resistant HIV1 harboring L10R/M46I/L63P/V82T/I84V mutant protease infected in human MT4 cells assessed as inhibition of virus-induced cytopathic effect after 5 days by MTT assay; type: functional, organism-based; conditions: Human immunodeficiency virus 1, MT4, 120 h
Outline: (§2)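 MT-4 cells inoculated with HIV-1 wild-type pNL4-3 or indinavir-resistant IND-R, then given an equal volume of compound in 1% DMSO at several concentrations with 10% fetal bovine serum. Incubated 5 days at 37 °C in CO2, in triplicate. MTT read-out by optical density gave percent cytopathic-effect reduction; EC50 was fitted to a median-effect equation.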

[5] = tested on: Human immunodeficiency virus 1; assay: Antiviral activity against HIV1 pNL4-3 infected in human MT4 cells assessed as inhibition of virus-induced cytopathic effect after 5 days by MTT assay; type: functional, organism-based; conditions: Human immunodeficiency virus 1, pNL4-3, MT4, 120 h; outline: as §1
[6] = tested on: Human immunodeficiency virus 1; assay: Fold resistance, ratio of EC50 for indinavir-resistant HIV1 harboring L10R/M46I/L63P/V82T/I84V mutant protease infected in human MT4 cells to EC50 for HIV1 pNL4-3 infected in human MT4 cells; type: functional; outline: as §2
[7] = tested on: Human immunodeficiency virus 1; assay: Antiviral activity against HIV1 3B infected in human MT4 cells assessed as inhibition of virus-induced cytopathic effect after 5 days by MTT assay in presence of 50% human serum; type: functional, organism-based; conditions: Human immunodeficiency virus 1, 3B, MT4, 120 h
Outline: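 MT-4 cells were infected with wild-type HIV-1 (IIIB or pNL4-3) in the presence of 50% human serum. Compound was added at several concentrations from a 1% DMSO solution, and cells were incubated 5 days at 37 °C in triplicate. Cytopathic effect reduction was read by MTT optical density, and EC50 was derived from a median-effect equation fit.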

[8] = tested on: Human immunodeficiency virus 1; assay: Antiviral activity against HIV1 3B infected in human MT4 cells assessed as inhibition of virus-induced cytopathic effect after 5 days by MTT assay in absence of human serum; type: functional, organism-based; conditions: Human immunodeficiency virus 1, 3B, MT4, 120 h; outline: as §1
[9] = Aqueous solubility in 0.1% TFA after 30 mins by RP-HPLC analysis; type: physicochemical; conditions: 0.1% TFA in water
[10] = tested on: Human immunodeficiency virus 1; assay: Ratio of EC50 for HIV1 3B infected in human MT4 cells in presence of 50% human serum to EC50 for HIV1 3B infected in human MT4 cells in absence of human serum; type: functional

Chain of Protease (Human immunodeficiency virus 1) (Q9YQ12 as listed by the source): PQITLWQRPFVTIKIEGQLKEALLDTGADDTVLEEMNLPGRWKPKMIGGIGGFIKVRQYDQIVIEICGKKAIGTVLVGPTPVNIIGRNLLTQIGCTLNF

SMILES	inhibition [1]	EC50 [2]	inhibition [3]	EC50 [4]	EC50 [5]	Ratio EC50 [6]	EC50 [7]	EC50 [8]	solubility at 0.5 h [9]	Ratio EC50 [10]
Cc1c(O)cccc1C(=O)N[C@@H](Cc1ccccc1)[C@H](O)C(=O)N1CSC(C)(C)[C@H]1C(=O)NCc1c(F)cccc1F	91%	51 nM	24%							
Cc1cccc(Cl)c1CNC(=O)[C@H]1N(C(=O)[C@@H](O)[C@H](Cc2ccccc2)NC(=O)c2cccc(O)c2C)CSC1(C)C	99%	32 nM	77%							
Cc1c(O)cccc1C(=O)N[C@@H](Cc1ccccc1)[C@H](O)C(=O)N1CSC(C)(C)[C@H]1C(=O)N[C@H](C)c1ccccc1	52%	617 nM								
Cc1c(O)cccc1CNC(=O)[C@H]1N(C(=O)[C@@H](O)[C@H](Cc2ccccc2)NC(=O)c2cccc(O)c2C)CSC1(C)C	95%	120 nM	41%	155 nM	162 nM	1				
Cc1c(O)cccc1C(=O)N[C@@H](Cc1ccccc1)[C@H](O)C(=O)N1CSC(C)(C)[C@H]1C(=O)N[C@H]1c2ccccc2C[C@H]1O	92%	100 nM								
C=CCNC(=O)[C@H]1N(C(=O)[C@@H](O)[C@H](Cc2ccccc2)NC(=O)c2cccc(O)c2C)CSC1(C)C	93%	123 nM		173 nM	141 nM	1.2				
C#CCNC(=O)[C@H]1N(C(=O)[C@@H](O)[C@H](Cc2ccccc2)NC(=O)c2cccc(O)c2C)CSC1(C)C	90%	110 nM		1930 nM	558 nM	3.5				
Cc1c(O)cccc1C(=O)N[C@@H](Cc1ccccc1)[C@H](O)C(=O)N1CSC(C)(C)[C@H]1C(=O)NCc1c(Cl)cccc1Cl	98%	39 nM	66%							
Cc1c(O)cccc1C(=O)N[C@@H](Cc1ccccc1)[C@H](O)C(=O)N1CSC(C)(C)[C@H]1C(=O)N[C@@H]1CCc2ccccc21	91%	353 nM								
CCCNC(=O)[C@H]1N(C(=O)[C@@H](O)[C@H](Cc2ccccc2)NC(=O)c2cccc(O)c2C)CSC1(C)C	88%	91 nM								
Cc1ccccc1CNC(=O)[C@H]1N(C(=O)[C@@H](O)[C@H](Cc2ccccc2)NC(=O)COc2c(C)cc(N)cc2C)CSC1(C)C	98%			568 nM	103 nM	5.5	249 nM	83 nM	2640 µg/mL (≈ 4.27 mM)	3
Cc1cccc(C)c1OCC(=O)N[C@@H](Cc1ccccc1)[C@@H](O)C[C@H](Cc1ccccc1)NC(=O)[C@H](C(C)C)N1CCCNC1=O [LOPINAVIR]		30 nM		385 nM	16 nM	24				
Cc1ccccc1CNC(=O)[C@H]1N(C(=O)[C@@H](O)[C@H](Cc2ccccc2)NC(=O)COc2c(C)cc(N(C)C)cc2C)CSC1(C)C	85%						3900 nM	758 nM	3830 µg/mL (≈ 5.92 mM)	5.1
Cc1cc(N)cc(C)c1OCC(=O)N[C@@H](Cc1ccccc1)[C@H](O)C(=O)N1CSC(C)(C)[C@H]1C(=O)N[C@H]1CCc2ccccc21	97%			416 nM	48 nM	8.7	241 nM	32 nM	1710 µg/mL (≈ 2.71 mM)	7.5
Cc1c(F)cccc1CNC(=O)[C@H]1N(C(=O)[C@@H](O)[C@H](Cc2ccccc2)NC(=O)c2cccc(O)c2C)CSC1(C)C	97%	56 nM	53%							
Cc1cccc(C)c1OCC(=O)N[C@@H](Cc1ccccc1)[C@H](O)C(=O)N1CSC(C)(C)[C@H]1C(=O)NC(C)(C)C	91%						4500 nM	1290 nM		
Cc1cc(N)cc(C)c1OCC(=O)N[C@@H](Cc1ccccc1)[C@H](O)C(=O)N1CSC(C)(C)[C@H]1C(=O)N[C@H]1c2ccccc2C[C@H]1O				1420 nM	450 nM	3.2	1500 nM	357 nM	3740 µg/mL (≈ 5.78 mM)	4.2

SMILES	inhibition [1]	EC50 [2]	inhibition [3]	EC50 [4]	EC50 [5]	Ratio EC50 [6]	EC50 [7]	EC50 [8]	solubility at 0.5 h [9]	Ratio EC50 [10]
Cc1c(O)cccc1C(=O)N[C@@H](Cc1ccccc1)[C@H](O)C(=O)N1CSC(C)(C)[C@H]1C(=O)NC1CCCCC1	86%	207 nM		1730 nM	240 nM	7.2				
CNc1cc(C)c(OCC(=O)N[C@@H](Cc2ccccc2)[C@H](O)C(=O)N2CSC(C)(C)[C@H]2C(=O)NCc2ccccc2C)c(C)c1	85%						560 nM	191 nM	2990 µg/mL (≈ 4.72 mM)	2.9
Cc1c(O)cccc1C(=O)N[C@@H](Cc1ccccc1)[C@H](O)C(=O)N1CSC(C)(C)[C@H]1C(=O)N[C@@H]1c2ccccc2C[C@@H]1O	66%	550 nM								
Cc1cc(N)cc(C)c1OCC(=O)N[C@@H](Cc1ccccc1)[C@H](O)C(=O)N1CSC(C)(C)[C@H]1C(=O)NCc1c(Cl)cccc1Cl	95%						648 nM	158 nM	1180 µg/mL (≈ 1.75 mM)	4.1
Cc1c(O)cccc1C(=O)N[C@@H](Cc1ccccc1)[C@H](O)C(=O)N1CSC(C)(C)[C@H]1C(=O)NC/C=C\CO	94%	1200 nM								
Cc1c(O)cccc1C(=O)N[C@@H](Cc1ccccc1)[C@H](O)C(=O)N1CSC(C)(C)[C@H]1C(=O)NC1CCCC1	94%	125 nM		2200 nM	290 nM	7.6				
CCNC(=O)[C@H]1N(C(=O)[C@@H](O)[C@H](Cc2ccccc2)NC(=O)c2cccc(O)c2C)CSC1(C)C	64%	182 nM								
Cc1c(O)cccc1C(=O)N[C@@H](Cc1ccccc1)[C@H](O)C(=O)N1CSC(C)(C)[C@H]1C(=O)NC1CCCCCC1	76%	332 nM								
Cc1cc(N)cc(C)c1OCC(=O)N[C@@H](Cc1ccccc1)[C@H](O)C(=O)N1CSC(C)(C)[C@H]1C(=O)NC(C)(C)C	92%			2030 nM	280 nM	7.3	601 nM	132 nM	6020 µg/mL (≈ 10.5 mM)	4.5
Cc1cc(N)cc(C)c1OCC(=O)N[C@@H](Cc1ccccc1)[C@H](O)C(=O)N1CSC(C)(C)[C@H]1C(=O)NC/C=C\CO	91%						433 nM	184 nM	9320 µg/mL (≈ 15.9 mM)	2.3
Cc1c(O)cccc1C(=O)N[C@@H](Cc1ccccc1)[C@H](O)C(=O)N1CSC(C)(C)[C@H]1C(=O)N[C@@H](C)c1ccccc1	95%	79 nM	31%							
Cc1cccc(C)c1CNC(=O)[C@H]1N(C(=O)[C@@H](O)[C@H](Cc2ccccc2)NC(=O)COc2c(C)cc(N)cc2C)CSC1(C)C	99%			409 nM	122 nM	3.4	150 nM	41 nM	1250 µg/mL (≈ 1.98 mM)	3.6
Cc1c(O)cccc1C(=O)N[C@@H](Cc1ccccc1)[C@H](O)C(=O)N1CSC(C)(C)[C@H]1C(=O)NC1CCC1	65%	119 nM								
Cc1c(O)cccc1C(=O)N[C@@H](Cc1ccccc1)[C@H](O)C(=O)N1CSC(C)(C)[C@H]1C(=O)N[C@H]1CCc2ccccc21	97%	73 nM								
Cc1cc(N)cc(C)c1OCC(=O)N[C@@H](Cc1ccccc1)[C@H](O)C(=O)N1CSC(C)(C)[C@H]1C(=O)NC1CCCC1	90%			3010 nM	620 nM	4.9	1900 nM	373 nM	7480 µg/mL (≈ 12.8 mM)	5
C=CCNC(=O)[C@H]1N(C(=O)[C@@H](O)[C@H](Cc2ccccc2)NC(=O)COc2c(C)cc(N)cc2C)CSC1(C)C	91%			470 nM	54 nM	8.7	284 nM	66 nM	12800 µg/mL (≈ 23.1 mM)	4.3
